MC4R antag cAMP – human MC4R antagonism in cAMP assay | P32245 | MC4R-expressing cells, MTII-stimulated cAMP, LANCE TR-FRET | inhibition, % at 6.5 µM | actives 0.48% (n = 360,000) | AID 540295;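 active = inhibition above its plate's cutoff, the mean of tested wells on that plate plus 3 SD, cut at about 29% in these data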;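 also: 0% = Melanotan II alone and 100% = Melanotan II plus saturating MCL0020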
Target sequence (P32245 whole entry, looked up): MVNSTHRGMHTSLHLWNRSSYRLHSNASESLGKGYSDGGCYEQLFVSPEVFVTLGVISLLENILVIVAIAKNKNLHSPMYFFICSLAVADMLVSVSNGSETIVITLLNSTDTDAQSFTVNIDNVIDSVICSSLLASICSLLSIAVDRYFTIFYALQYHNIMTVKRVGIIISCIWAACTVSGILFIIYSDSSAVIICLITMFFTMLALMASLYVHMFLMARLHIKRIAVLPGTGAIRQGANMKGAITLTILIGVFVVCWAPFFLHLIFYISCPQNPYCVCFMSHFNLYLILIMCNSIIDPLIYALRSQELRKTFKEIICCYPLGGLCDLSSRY
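Test system: U2OS cells stably expressing human melanocortin 4 receptor (MC4R); also added: Melanotan II challenge; compound: 6.5 µM single dose; timing: 30-min compound preincubation, 1-h Melanotan II challenge, 1-h detection, room temperature; signal: Eu-cAMP/anti-cAMP TR-FRET, emission 671 nm; repeats: one well per compound, no replicates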
MC4R ag barr – agonists of human melanocortin 4 receptor (MC4R) beta-arrestin. P32245. U2OS MC4R beta-arrestin complementation, luminescence; percent of melanotan II response, DMSO zero. activation, % at 8.9 µM. actives 0.98% (n = 360,000);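 active = activation above a per-plate cutoff, the mean activation of sample wells on that plate plus 3 SD, cut at about 8% in these data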
EBI2 antag – EBI2 (human) antagonism | EBI2 beta-arrestin recruitment, luminescence, 7a,25-OHC stimulated | P32249 | inhibition, % at 5 µM | actives 0.81% (n = 360,000); in the data active = inhibition above about 38%;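 also: enzyme fragment complementation signal reports receptor beta-arrestin coupling in cells; 0% = agonist plus DMSO wells and 100% = wells without agonist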
Target sequence (P32249 whole entry, looked up, the tested form may be a part): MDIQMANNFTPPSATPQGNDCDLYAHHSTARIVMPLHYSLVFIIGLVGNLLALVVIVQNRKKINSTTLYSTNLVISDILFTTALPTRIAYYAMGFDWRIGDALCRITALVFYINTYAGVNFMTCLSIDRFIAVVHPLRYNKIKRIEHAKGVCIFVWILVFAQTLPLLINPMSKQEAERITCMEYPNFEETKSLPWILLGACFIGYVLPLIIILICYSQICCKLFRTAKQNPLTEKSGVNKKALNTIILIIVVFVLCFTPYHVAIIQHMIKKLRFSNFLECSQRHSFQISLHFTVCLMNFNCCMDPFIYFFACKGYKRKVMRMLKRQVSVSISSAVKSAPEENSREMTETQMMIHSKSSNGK
Exocytosis inh – blocks lytic granule exocytosis; inhibition, % at 10 µM; actives 0.66% (n = 360,000); TALL-104 LAMP-1 surface exposure, flow cytometry; cells stimulated with thapsigargin and PMA;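 active = inhibition above about 55%, limit read from the data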
Myeloid diff MLP – myeloid differentiation induction; ER-HoxA9 myeloid progenitors, lysozyme-GFP differentiation, flow cytometry; actives 1% (n = 360,000); calls only at 10 µM;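 active = normalized GFP-positive differentiation at or above the plate's own cutoff, the solvent-only control mean plus 3 SD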;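 also: cells exposed to compound for four days before flow analysis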
EBI2 conf – confirmation of human EBI2 receptor antagonists; shares compounds with EBI2 antag; EBI2 beta-arrestin luminescence, 7a,25-OHC antagonism; inhibition, % at 5 µM; actives 29% (n = 2,400); AID 651997;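 active = inhibition of at least 50%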
EBI2 agonist – counter-screen for EBI2 antagonists: EBI2 agonist activity | 2,400 tested, under 10 active | activation, % at 5 µM | shares compounds with EBI2 antag | EBI2-expressing cells, agonist mode, luminescence, 60 min; 0% vehicle, 100% 7α,25-dihydroxycholesterol control;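 active = activation of at least 50%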
bGal counter – beta-galactosidase inhibition counter-screen; shares compounds with EBI2 antag; purified beta-galactosidase, luminescent Galacton Star, 15 min; inhibition, % at 5 µM; actives 1% (n = 2,400);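 active = replicate-average signal at least 3 plate SD below neutral wells, shown as high inhibition, flagging enzyme-inhibiting false positives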;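 also: 0% = DMSO wells with enzyme and 100% = wells lacking enzyme; higher means stronger loss of beta-gal luminescence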
The depositor's hits bear a star; i = inactive; u = inconclusive; x = no result given; + = active, no number. Only some compounds are listed: those with a hit (about 3.7% of all), similar ones and a draw of the others.

SMILES | MC4R antag cAMP | MC4R ag barr | EBI2 antag | Exocytosis inh | Myeloid diff MLP | EBI2 conf | EBI2 agonist | bGal counter
COc1ccccc1N1CCN(C(=O)c2oc3cc(C)c(C)cc3c2C)CC1 | 10.1 | 4.4 | 59.4* | 1.9 | i | 31.8 | 0.5 | 8.3
CCN(CC)S(=O)(=O)c1ccc2[nH]c(=O)c3ccccc3c2c1 | 4.2 | 1.0 | 22.6 | -5.9 | i | x | x | x
COc1cccc(CNc2nc3cc(-c4ccccc4CO)sc3c(=O)n2C)c1 | 0.9 | -0.4 | 7.9 | 0.4 | i | x | x | x
COc1cccc2cc(C(=O)N3CCN(c4ccc(C)cc4C)CC3)c(=O)oc12 | -0.9 | 0.7 | 46.9* | 3.5 | i | 32.8 | 0.7 | 8.5
CCCCC(=O)N(C)c1c(CC)nc2c(OCc3cc(Cl)cc(Cl)c3)cccn12 | -1.9 | -1.3 | 24.2 | -3.2 | i | x | x | x
CN1C(=O)/C(=C/c2ccc(OCc3ccc(F)cc3)cc2)N(C)C1=S | -1.7 | -0.5 | 10.3 | -5.8 | i | x | x | x
Cn1nc(-c2ccc(Cl)cc2)c2cc(C(=O)NCCN3CCOCC3)sc21 | 8.3 | 0.7 | 0.2 | -6.4 | i | x | x | x
O=C1c2ccccc2CC1Sc1nnc(-c2ccncc2)o1 (stereo not given) | 10.6 | -1.8 | 6.2 | 0.7 | i | x | x | x
O=C(N/N=C/c1ccc(Cl)cc1Cl)c1cccc(F)c1 | 14.6 | -0.1 | 44.6* | -3.4 | i | 40.6 | 2.4 | 3.0
O=c1cc(-c2ccccc2)oc2cc(O)ccc12 | -2.9 | -1.7 | 1.7 | -2.6 | i | x | x | x
COc1ccc(N2CCN(C(=O)c3cc4c(C)nc5ccccc5c4o3)CC2)cc1 | 2.7 | -3.2 | 53.8* | 3.7 | i | 42.5 | 0.8 | 7.6
CCOC(=O)c1cnc(SCC(=O)Nc2cc(C(F)(F)F)ccc2N2CCOCC2)nc1N | 3.3 | -2.3 | 85.0* | -1.2 | i | 86.3* | 2.8 | 4.6
C/C=C\C=C\C(=O)N1CC2(CC(c3cccc(NC(=O)COc4ccc(Cl)cc4)c3)=NO2)C[C@H]1C(N)=O (stereo not given in full) | 4.6 | -0.2 | 48.0* | 8.8 | i | 47.4 | 1.5 | 5.4
O=C(Oc1ccc(-c2cnc3ccccc3n2)cc1)c1cc([N+](=O)[O-])ccc1Cl | 29.3* | -0.1 | 54.7* | 1.8 | i | 11.7 | -0.2 | 3.9
CCCCC(C(=O)NC1CCCC1)N(C(=O)c1snc(C(N)=O)c1N)c1ccc(C)cc1 (stereo not given) | -7.3 | -0.2 | 50.0* | -16.1 | i | 48.8 | -0.3 | 5.5
Fc1ccc2c(c1)C1C=CCC1C(c1cc3c(cc1Br)OCO3)N2 (stereo not given) | -0.6 | -0.4 | 33.9 | 4.6 | i | x | x | x
CC(C)c1ccc(S(=O)(=O)N2CCN(C(=O)c3cc(-c4ccccc4)n[nH]3)CC2)cc1 | 3.7 | 4.5 | 74.5* | 3.6 | i | 34.3 | -1.4 | -12.3
O=C(Nc1ccc2oc(-c3ccncc3)nc2c1)c1ccccc1 | -2.0 | -0.1 | 2.8 | -2.9 | i | x | x | x
CCN(CC)C(=S)Nc1ccc2nc3n(c(=O)c2c1)CCCCC3 | 4.3 | 1.0 | -9.1 | -0.6 | i | x | x | x
Cc1cc(-c2nn3c(-c4ccccc4)nnc3s2)c2ccccc2n1 | -33.0 | 0.1 | 9.5 | 2.5 | u | x | x | x
CC(C)CC1Nc2ncnc(N3CCN(c4ccccc4)CC3)c2N(Cc2ccc(Cl)cc2)C1=O (stereo not given) | 13.1 | -0.6 | 10.8 | -2.7 | i | x | x | x
COc1ccc(-c2sc3ccccc3c2-c2ccc(OCCN3CCCCC3)cc2)cc1 | 4.7 | -0.6 | -7.4 | 34.3 | i | x | x | x
CC(C)Oc1ccc(C(=O)N2CCN(C(=O)c3ccco3)CC2)cc1 | 15.7 | -3.0 | -3.5 | -3.1 | i | x | x | x
CCc1ccc(N2CC(C(=O)Nc3ccc(S(=O)(=O)N4CCCCC4)cc3)CC2=O)cc1 (stereo not given) | -1.7 | 0.9 | 80.6* | 20.5 | u | 59.9* | -0.6 | 5.3
CC1Nc2ncnc(N3CCN(c4ccccc4)CC3)c2N(Cc2ccc(Br)cc2)C1=O (stereo not given) | 14.0 | -5.4 | 67.2* | 1.3 | i | 75.9* | -3.5 | 61.0*
SMILES | MC4R antag cAMP | MC4R ag barr | EBI2 antag | Exocytosis inh | Myeloid diff MLP | EBI2 conf | EBI2 agonist | bGal counter
COc1ccc(C2c3ccc(O)cc3Oc3ncn4nc(-c5cccnc5)nc4c32)cc1OC (stereo not given) | -12.8 | 0.4 | 81.5* | 3.3 | + | 55.4* | -1.0 | 8.9
O=S(=O)(Nc1nc2ccccc2nc1NCc1ccco1)c1ccc(F)cc1 | -8.1 | -1.0 | -1.6 | -0.8 | i | x | x | x
Cc1ccccc1C(=O)Nc1cccc(NC(=S)NC(=O)c2cccs2)c1 | 9.2 | 4.6 | 3.3 | -5.6 | i | x | x | x
O=C(Nc1ccccc1F)Nc1ccccc1N1CCCCC1 | 8.2 | 0.8 | 53.1* | 5.3 | i | 6.4 | -1.5 | -14.2
Cc1cccc(NS(=O)(=O)c2ccc(OCC(=O)N3CCCC3)cc2)c1 | 9.4 | -3.9 | -1.1 | -0.1 | x | x | x | x
COc1cc(NC(=O)c2ccc3c(c2)S(=O)(=O)N=C2CCCCCN23)cc(OC)c1 | 4.6 | -1.0 | -9.1 | -0.6 | i | x | x | x
CCOc1cc(/C=N/NC(=O)c2nnn(-c3nonc3N)c2C)ccc1OCc1ccc(C)cc1 | 10.8 | 1.2 | 54.0* | 15.9 | i | 51.0* | -0.8 | 10.1
COc1cc(/C=C2\CCC(C)C3=C(c4cc(OC)c(OC)c(OC)c4)C(C#N)=C(N)OC32)cc(OC)c1OC (stereo not given) | 6.8 | -1.1 | 45.0* | 5.2 | i | 20.4 | 0.2 | 9.7
O=C(Nc1ccccc1)c1ccc(Nc2c([N+](=O)[O-])cc([N+](=O)[O-])c3ccccc23)cc1 | -5.7 | -0.1 | 48.7* | -0.1 | i | 46.6 | -0.9 | 22.8
COc1ccc(/C=C(/CC(=O)NCc2ccc(Cl)cc2)c2nc3ccccc3s2)cc1 | 5.7 | 4.7 | 38.9* | 18.0 | i | 1.0 | -1.8 | -12.2
COc1ccc2[nH]c(C(=O)N3CCC(Cc4ccccc4)CC3)cc2c1 | 12.1 | 1.5 | 83.9* | -10.2 | i | 51.3* | -1.2 | -11.6
CNC(=O)C1Cc2c(-c3ccc(Cl)cc3)ccnc2O1 (stereo not given) | 2.3 | -2.3 | -1.1 | 22.7 | i | x | x | x
Cc1ccc2nc(-c3cccc(Br)c3)c(Cc3ccccc3)n2c1 | x | x | 29.6 | -3.3 | i | x | x | x
CCOC(=O)c1c(C)nc2sc(C(N)=O)c(N)c2c1-c1ccccc1 | -1.4 | -0.2 | 12.3 | -6.8 | i | x | x | x
OC(c1ccccc1)C(NCc1ccccc1)c1ccccc1 (stereo not given) | -0.1 | 0.1 | 4.3 | -5.9 | i | x | x | x
COCCNc1nc(NCCOc2ccccc2Cl)c2sc(-c3ccccc3)cc2n1 | 11.3 | -1.9 | 40.4* | -2.5 | i | 23.2 | -2.2 | -3.4
